Source: PubChem (several laboratories)
Mdm2 MdmX PPI – human Mdm2/MdmX binding inhibition | O15151+Q00987 | SaOS-2 split-luciferase Mdm2/MdmX complementation, luminescence | inhibition, % at 8 µM | 330,000 tested, 3% active | AID 485346;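 active = inhibition of at least 50% at 8 µM in the primary screen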
Target sequence (O15151 whole entry, looked up): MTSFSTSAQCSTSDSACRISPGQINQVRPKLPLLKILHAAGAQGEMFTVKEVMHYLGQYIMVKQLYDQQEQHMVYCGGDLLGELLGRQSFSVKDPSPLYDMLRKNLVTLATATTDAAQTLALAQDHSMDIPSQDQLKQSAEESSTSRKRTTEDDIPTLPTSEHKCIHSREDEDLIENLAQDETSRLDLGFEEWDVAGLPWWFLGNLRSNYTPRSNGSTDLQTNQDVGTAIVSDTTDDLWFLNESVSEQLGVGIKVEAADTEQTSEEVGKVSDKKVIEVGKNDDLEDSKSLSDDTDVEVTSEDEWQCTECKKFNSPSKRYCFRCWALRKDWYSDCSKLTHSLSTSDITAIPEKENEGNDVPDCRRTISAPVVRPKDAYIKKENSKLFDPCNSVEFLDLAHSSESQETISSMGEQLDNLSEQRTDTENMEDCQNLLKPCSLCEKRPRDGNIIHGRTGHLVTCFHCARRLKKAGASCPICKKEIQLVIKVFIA
Target sequence (Q00987 whole entry, looked up): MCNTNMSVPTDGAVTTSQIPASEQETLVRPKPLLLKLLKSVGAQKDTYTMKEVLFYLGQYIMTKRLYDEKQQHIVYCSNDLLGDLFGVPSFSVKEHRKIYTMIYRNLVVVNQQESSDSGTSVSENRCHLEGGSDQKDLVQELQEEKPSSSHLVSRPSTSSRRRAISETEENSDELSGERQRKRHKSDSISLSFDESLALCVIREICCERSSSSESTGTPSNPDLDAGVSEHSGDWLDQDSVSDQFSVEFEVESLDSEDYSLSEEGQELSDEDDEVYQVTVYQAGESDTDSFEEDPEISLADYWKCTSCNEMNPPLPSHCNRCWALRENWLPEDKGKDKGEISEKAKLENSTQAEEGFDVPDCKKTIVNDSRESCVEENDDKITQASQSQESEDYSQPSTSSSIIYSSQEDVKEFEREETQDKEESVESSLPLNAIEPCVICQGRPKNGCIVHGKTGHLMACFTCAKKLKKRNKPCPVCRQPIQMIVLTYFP
Beta apoptosis – blocks beta cell apoptosis; INS-1E cytokine-induced death, ATP luminescence, 48 h; percent of positive-control rescue, neutral wells zero; AID 435005; protection from apoptosis, % (test concentration not listed); 300,000 tested, 0.8% active;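 active = Every replicate reaches about 75%, or at least half do and their mean reaches it too, limit read from the data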;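 note: 0% = cytokine-treated negative control wells and 100% = positive control rescue; higher means more ATP so stronger rescue from cytokine killing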
CSC inhib – cancer stem cell inhibition | AID 2717 | cancer stem cell-like cells viability, luminescence | inhibition, % at 7.5 µM | 300,000 tested, 1.1% active; in the data active = inhibition above about 75%; tested in HMLE shEcad cells
SKKanGAS inh – inhibitors of SKKanGAS S. pyogenes growth in kanamycin (SK-promoter or general growth effect); BacTiter-Glo, 6 h; inhibition, % at 7.5 µM; 300,000 tested, 1.3% active;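 active = mean replicate score, as percent of positive control median, at least 50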;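 note: strain carries kanamycin resistance gene driven by streptokinase promoter and grows in 40 µg/ml kanamycin; loss of luminescence reflects streptokinase promoter inhibition or plain growth inhibition; 0% = median of DMSO wells and 100% = positive control at its reference dose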
L major viab – reduces viability of Leishmania major promastigotes; resazurin fluorescence viability; inhibition, % at 10 µM; 200,000 tested, 9% active; AID 1063; in the data active = inhibition above about 50%;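 note: promastigotes grown with compound for 44 hours at 28 °C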
T cruzi repl – T. cruzi replication inhibition; 300,000 tested, 1.4% active; AID 1885; inhibition, % (concentration not given with the values); T. cruzi beta-gal in NIH3T3, luminescence, 90 h;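 active = mean inhibition across valid replicates above about 55%, limit read from the data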;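 note: signal also drops with host cell toxicity which is not excluded here; 0% = plate median of DMSO wells and 100% = zero luminescence signal; higher percent means less beta-gal luminescence so fewer parasites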
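Assay system: NIH/3T3 host cells with β-galactosidase reporter T. cruzi; input: 5,000 host fibroblasts per well; compound: single 50 nL compound addition per well in DMSO; timing: ≥90 h infection period, 3 h prior cell attachment; measured by: GalScreen β-gal luminescence, detergent lysis, 60 min; evaluation: percent inhibition of parasite-derived β-gal signal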
* hit, by the source's call; ? = inconclusive; · = no result shown. In the library only some 9.4% were active in any assay of this set; here they are far more common.

SMILES | Mdm2 MdmX PPI | Beta apoptosis | CSC inhib | SKKanGAS inh | L major viab | T cruzi repl
O=C(CSc1nccc(=O)[nH]1)Nc1ccc(N2CCOCC2)cc1 | -10 | 7 | -16 | 2 | · | -6
O=S(=O)(c1ccccc1)N1CCN=C1SCc1ccc(Cl)cc1 | 15 | 0 | · | -9 | 100* | 32
CCC(C)c1ccccc1NC(=O)c1cc2cccc([N+](=O)[O-])c2[nH]1 (stereo unspecified) | 0 | -4 | 5 | 25 | · | 65*
CCCCCCSc1cc(-c2nc3cnccn3c2NCCCC)ccc1OC | 7 | -6 | 105* | · | · | ·
O=C(NC1CCCCCC1)c1c2c(nc3ccccc13)CCN(Cc1ccccc1)C2 | 6 | 8 | 1 | -4 | 20 | 31
C=CCc1c(C)nc(SC)nc1Nc1ccc(C(C)=O)cc1 | -7 | 14 | 21 | 4 | 71* | 2
COC(=O)c1cc(=O)n(-c2ccc(F)cc2)c(=Nc2ccc(F)cc2)s1 | 42 | -1 | 16 | -5 | 92* | 42
CCOCCCNCC(=O)NCC1CCCCC1 | -3 | 3 | -17 | -16 | -6 | 5
NS(=O)(=O)c1ccc(CCNC(=O)c2cccc3ccccc23)cc1 | -3 | -5 | -2 | 2 | · | 8
O=C(Nc1ccc(N2CCOCC2)c(Cl)c1)c1ccc(-n2cnnc2)cc1Cl | 15 | -4 | -8 | -3 | · | 4
CC1CCCN(c2ccc(C(=O)NCc3ccc4c(c3)OCO4)cc2[N+](=O)[O-])C1 (stereo unspecified) | -10 | 6 | 15 | 7 | 2 | 38
CC(=O)Nc1ccc(C(=O)Nc2nc(-c3ccccn3)cs2)cc1 | 26 | 16 | 17 | 6 | 64* | 19
O=C(CN1CCCC(O)C1)N1c2ccccc2Sc2ccc(C(F)(F)F)cc21 (stereo unspecified) | -17 | -10 | -4 | 3 | 10 | 32
O=C1C=CC(=O)N1c1ccc(OC(F)F)cc1 | · | 28 | 103* | · | -4 | ·
CCN1C(c2ccc(F)cc2)=CS/C1=C(\C#N)c1nnc2n1-c1ccccc1SC2 | 11 | 0 | 9 | -1 | 72* | 15
CC(C)C[C@H](NC(=O)c1nc[nH]c1C(=O)NC1CCN(C(=O)OC(C)(C)C)CC1)C(=O)OC(C)(C)C | 12 | 5 | 5 | 11 | 31 | 22
COc1ccc(CCNC(=O)C(=O)NCc2ccccn2)cc1 | 8 | -3 | -8 | -9 | -8 | 2
Cc1ccc(NC(=S)N2CCC(N(C)CC3CCCO3)CC2)cc1 (stereo unspecified) | 6 | -3 | -6 | -1 | 76* | 2
COc1cc(CN2CCCC(C(=O)c3ccc(C(C)(C)C)cc3)C2)cc(OC)c1O (stereo unspecified) | 20 | 1 | 15 | -19 | · | 44
CN1CCN(c2ccncc2S(=O)(=O)N2CCCCC2)CC1 | 2 | · | -6 | 2 | · | -9
COc1cc(-c2nc(CN(C)C(C)c3ccncn3)c(C)o2)ccc1F (stereo unspecified) | -7 | -1 | -13 | 15 | 10 | -27
CCc1ccccc1S(=O)(=O)Cc1ccc(C(=O)NCc2cccs2)o1 | -2 | -5 | -2 | 1 | 2 | 19
Cc1ccsc1/C=N/NC(=O)CC(=O)NCC(C)C | 15 | 5 | -9 | 1 | -9 | -12
CC(C)(C)[C@@H]1C=C(C(=O)Nc2ccccc2)O[C@H](OCc2ccc(CO)cc2)C1 | 31 | -4 | 22 | 0 | 99* | 26
COc1ccccc1N1CCN(C(=O)c2ccc(CSc3ccccc3)cc2)CC1 | -17 | 7 | 58 | 13 | 6 | 3
SMILES | Mdm2 MdmX PPI | Beta apoptosis | CSC inhib | SKKanGAS inh | L major viab | T cruzi repl
OC[C@@H]1[C@@H](c2ccc(F)cc2)C(c2ccccc2)=NN1c1ccccc1 | 14 | · | · | · | · | ·
Cc1nc(C)c(C(=O)OCC(=O)N(C)c2ccccc2)s1 | 13 | · | · | · | · | ·
CCOc1ccccc1OCCOCCOc1ccccc1[N+](=O)[O-] | -24 | 4 | -1 | -1 | -2 | 11
COc1ccccc1OCCNC(=O)c1ccc2c(c1)OCCO2 | -94 | -7 | -9 | -5 | · | 8
Cn1cc(CN2CCCC(CO)(Cc3ccccc3)C2)cn1 (stereo unspecified) | 22 | · | -1 | 14 | 77* | -2
O=C1CC(NNc2ccccc2)C(=O)N1c1ccccc1 (stereo unspecified) | 4 | 1 | 13 | 3 | 62* | 8
COc1ccccc1-c1cc(C(F)(F)F)n2ncc(C(=O)N3CCc4ccccc4C3)c2n1 | 43 | -3 | -9 | 17 | · | 19
CC(OC(=O)c1ccncc1)C(=O)Nc1ccc([N+](=O)[O-])cc1Cl (stereo unspecified) | 2 | -4 | 2 | 4 | 2 | -7
CCOc1ccc(C(=O)N/N=C/c2c(C)[nH]c(=O)[nH]c2=O)cc1 | 18 | 0 | -4 | -6 | · | -15
COc1cccc(-n2c(C)nc3c(cnn3-c3ccc(Cl)cc3)c2=O)c1 | 8 | 43 | -3 | 2 | -8 | 4
CCOC(=O)N1CCN(C(=O)c2ccc3c(c2)N(C)C(=O)/C(=C\c2ccc(OCC)c(OC)c2)S3)CC1 | 33 | · | 37 | 108* | · | -4
CCc1nnc(NC(=O)CCC(=O)N2CCN(C3c4ccccc4-c4ccccc43)CC2)s1 | 24 | -6 | -6 | 9 | 51* | 6
CCOC(=O)c1c(CNCCN(CC)CC)n(C)c2cc(Br)c(OC)cc12 | 29 | -5 | 5 | 2 | 100* | 15
CCOc1ccc(/C=N/OCC(=O)Nc2ccc3c(c2)OCO3)cc1 | 11 | -7 | -4 | 11 | -3 | 4
O=C(c1nc2ccc(Cl)cn2c1CN1CCC(CO)CC1)N1CCc2ccccc2C1 | -22 | · | -13 | 52* | · | 3
CCCN(C1CCS(=O)(=O)C1)S(=O)(=O)c1cc(OC)ccc1OC (stereo unspecified) | -10 | -4 | -10 | · | · | ·
CCC(C)c1ccccc1N1CC(C(=O)Nc2ccc(S(=O)(=O)N3CCOCC3)cc2)CC1=O (stereo unspecified) | 11 | 0 | -3 | -7 | · | 19
CC(C)(C)C(=O)NC(Nc1cccc2cccnc12)C(Cl)(Cl)Cl (stereo unspecified) | 19 | 78* | · | 6 | 55* | 8
CCCCNC(=O)[C@@H]1CC=C[C@@H]2CCN(C3CC3)C(=O)[C@@H]21 | -7 | 2 | 1 | 1 | · | 0
CC1=CC(C)(C)N2C(=O)C3(SCC(=O)N3c3ccc(O)cc3)c3cc(C)cc1c32 (stereo unspecified) | 18 | -2 | · | 11 | 24 | -1
CC(=O)c1cc(-c2ccccc2)n(CC(=O)Nc2cccc(C)c2)c1C | 17 | -2 | 3 | 4 | 64* | -4
Clc1ccc(-n2ncc3c(NCCCn4ccnc4)ncnc32)cc1 | -43 | 6 | 72 | 15 | 100* | 29
CCOC(=O)c1sc(=S)n(C)c1NC(=O)c1ccc(OC)cc1 | 21 | -2 | -12 | -3 | · | 6
O=C(Nc1sc2c(c1-c1nc3ccccc3[nH]1)CCCC2)C1CCCC1 | -8 | 8 | 22 | 9 | 88* | 40
CCC(C)Sc1cccc(-c2nc3ccc(C)cn3c2NCc2ccccc2)c1 (stereo unspecified) | 36 | ? | 125* | 67* | · | 42
